Columns and labels:
Rattus norvegicus = species: Rattus norvegicus; assay: Relative potency in displacing 1 nM [3H]NPY from benextramine-sensitive rat brain NPYsites
[1] = Percentage of maximum displacement of 1.0 nM [3H]NPY from rat brain membranes homogenates using 1.0 uM NPY to determine specific binding; type: cell membranes; settings: Membrane
Method in brief: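 Rat brain membranes (1.2–1.6 mg protein/mL) were incubated with 1.0 nM [3H]NPY and 10⁻³–10⁻⁷ M compound in duplicate. Buffer was pH 7.4 Krebs–Ringer bicarbonate/phosphate with BSA and bacitracin, at 25 °C for 90 min. Nonspecific binding was defined with 1.0 μM NPY, and results were filtered and counted by scintillation. The value is the maximal percentage of specific [3H]NPY binding displaced, from at least triplicate experiments.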

[2] = Concentration producing half maximal displacement of [3H]NPY specific binding from benextramine sensitive NPY binding sites in rat brain membranes; type: cell membranes
Method in brief: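 Membranes from male Sprague–Dawley rat brain (250–300 g), 1.2–1.6 mg protein/mL, were incubated with 1.0 nM [3H]NPY and 10–12 concentrations (10⁻³–10⁻⁷ M) of compound. Incubation was in duplicate in Krebs–Ringer bicarbonate with 50 mM phosphate, 0.1% BSA and 0.05% bacitracin (pH 7.4), at 25 °C for 90 min. Nonspecific binding was set with 1 μM NPY. Bound ligand was collected on PEI-treated GF/A filters and counted by scintillation. Runs were done at least in triplicate, and averaged data were fit to a two-site competitive isotherm.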

Compound	maximal displacement of specific binding [1] [%]	IC50 [2] [µM]	Relative potency (Rattus norvegicus)
N=C(N)N(CCCCCCNCC12C[C@H]3C[C@@H](C1)C[C@@H](C2)C3)CCSSCCN(CCCCCCNCC12C[C@H]3C[C@@H](C1)C[C@@H](C2)C3)C(=N)N	68	15	3.8
c1ccc2cc(CNCCCCCCNCCSSCCNCCCCCCNCc3ccc4ccccc4c3)ccc2c1	68	31.3	1.8
COc1ccccc1CNCCCCCCNCCSSCCNCCCCCCNCc1ccccc1OC [BENEXTRAMINE]	65	57.6	1

More lines, in order of falling IC50 [2], values ahead:

maximal displacement of specific binding [1] [%]	IC50 [2] [µM]	Compound	Relative potency (Rattus norvegicus)
75	48.3	c1ccc2cc(CNCCCCCCNCCCCCCNCCCCCCNCc3ccc4ccccc4c3)ccc2c1	1
72	18.4	N=C(N)N(CCCCCCNCc1ccc2ccccc2c1)CCCCCCN(CCCCCCNCc1ccc2ccccc2c1)C(=N)N	2.6
76	14.8	N=C(N)N(CCCCCCNCc1ccc2ccccc2c1)CCSSCCN(CCCCCCNCc1ccc2ccccc2c1)C(=N)N	3.9
